This is an account of results in ChEMBL document CHEMBL5712888, “Pharmacological targeting of the Wdr5-MLL interaction in C/EBPα N-terminal leukemia” (Nat Chem Biol, 2015).

The structures appear in SMILES notation. Activity calls are given as the source filed them. The rule behind the calls is not given here.

The target of series [1] is Cyclin-dependent kinase 5/CDK5 activator 1 (Homo sapiens) (UniProt Q00535+Q15078). The series can be described thus: Inhibition of CDK5/p35 (unknown origin) assessed as remaining activity at 1 uM relative to control. The series is classed as protein-complex assay.
Sequence of Cyclin-dependent kinase 5/CDK5 activator 1 (Homo sapiens) (Q00535 whole entry): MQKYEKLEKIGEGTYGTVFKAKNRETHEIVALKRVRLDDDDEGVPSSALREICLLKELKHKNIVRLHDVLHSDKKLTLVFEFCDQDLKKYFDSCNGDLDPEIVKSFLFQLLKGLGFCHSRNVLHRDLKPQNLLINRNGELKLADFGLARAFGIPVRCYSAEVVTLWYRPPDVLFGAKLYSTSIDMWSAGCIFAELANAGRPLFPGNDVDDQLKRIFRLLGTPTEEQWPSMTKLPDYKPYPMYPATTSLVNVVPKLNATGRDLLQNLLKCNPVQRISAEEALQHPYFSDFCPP
Sequence of Cyclin-dependent kinase 5/CDK5 activator 1 (Homo sapiens) (Q15078 99-307 partner limits assumed): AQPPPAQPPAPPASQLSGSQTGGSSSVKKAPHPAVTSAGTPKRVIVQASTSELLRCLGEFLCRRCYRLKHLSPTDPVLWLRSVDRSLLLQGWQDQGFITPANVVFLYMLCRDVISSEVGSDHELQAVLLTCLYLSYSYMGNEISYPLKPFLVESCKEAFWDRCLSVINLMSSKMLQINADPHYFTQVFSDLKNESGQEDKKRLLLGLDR
Series [2] in a line: Toxicity in mouse bone marrow cells assessed as reduction in colony formation at 2.5 to 20 uM after 7 day by CFU assay. The series is classed as cell-based. The note with it: bone marrow cell, 168 h, dose 2.5-20 µM.
Series [3] has as its system Hepatocyte. Briefly: Induction of myeloid differentiation in mouse primary fetal liver cells expressing C/EBP-alpha p30 assessed as upregulation of Lcn2 mRNA expression at 20 uM after 3 to 6 days by qRT-PCR analysis. The note with it: time 3-6 day. The format is functional, cell-based. An outline of the steps: (§1)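 Cebpap30/p30 cells in culture with 20 μM compound for the indicated periods. Total RNA (300 ng) reverse transcribed with oligo(dT); SYBR qPCR, quantified by 2−ddCt method; mean ± SD of triplicate experiments, t-test.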
Background: In qPCR the cycle at which signal appears reflects the starting amount.

The test system of series [4] is Hepatocyte. Briefly: Induction of myeloid differentiation in mouse primary fetal liver cells expressing C/EBP-alpha p30 assessed as upregulation of Mac-1/Gr-1 double positive cells at 20 uM after 6 days by flow cytometry analysis. The format is functional, cell-based. The note with it: time 6.0 day. The method in brief:
(§2)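 Cebpap30/p30 cells left untreated or given 20 μM compound for 6 days. Fc receptors blocked with anti-CD16/CD32, then Mac-1 and Gr-1 staining by flow cytometry, with Mac-1/Gr-1 double-positive cells counted at the indicated time points. Cytospins stained with Kwik-Diff for microscopic morphology.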
(A flow cytometer gives signals particle by particle.)

A short description of series [5]: Antiproliferative activity against human acute myeloid leukemic cells harboring N-terminal CEBPA mutation assessed as vaibility at 5 uM after 72 hrs by cell titer glo luminescent cell viability assay relative to control. The series is classed as functional, Leukemia cell. An outline of the steps: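 20,000 viable proliferating cells per well in triplicate, exposed to 5 μM compound or 0.05% DMSO for 72 h (3 days); CellTiter-Glo luminescence, normalized to DMSO for each patient sample; mean ± SD.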

For series [6], the target named is CDK9/cyclin T1 (Homo sapiens) (UniProt O60563+P50750). Briefly: Inhibition of CDK9/CycT1 (unknown origin) assessed as remaining activity at 1 uM relative to control. The series is classed as protein-complex assay.
For series [7], the target named is Kappa-type opioid receptor (Homo sapiens) (UniProt P41145). Briefly: Displacement of [3H]U69593 from human kappa receptor assessed as remaining activity at 1 uM after 60 mins by scintillation counting analysis relative to control. On the technique in general: Displacement assays read how much labelled ligand stays bound in the presence of the test substance.
Sequence of Kappa-type opioid receptor (Homo sapiens) (P41145 whole entry): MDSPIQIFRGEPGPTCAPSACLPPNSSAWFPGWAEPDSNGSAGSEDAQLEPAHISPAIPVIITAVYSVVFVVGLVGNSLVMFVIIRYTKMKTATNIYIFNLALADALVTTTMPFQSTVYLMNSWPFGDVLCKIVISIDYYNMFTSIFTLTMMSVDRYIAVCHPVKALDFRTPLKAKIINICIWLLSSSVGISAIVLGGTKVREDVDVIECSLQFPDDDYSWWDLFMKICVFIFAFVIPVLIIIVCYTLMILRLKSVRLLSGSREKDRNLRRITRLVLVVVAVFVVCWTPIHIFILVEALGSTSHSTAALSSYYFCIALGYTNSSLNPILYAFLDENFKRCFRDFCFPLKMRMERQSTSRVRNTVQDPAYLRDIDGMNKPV
The subject of series [8] is Hepatocyte. The series can be described thus: Induction of myeloid differentiation in mouse primary fetal liver cells expressing C/EBP-alpha p30 assessed as upregulation of Ccl9 mRNA expression at 20 uM after 3 to 6 days by qRT-PCR analysis. The format is functional, cell-based. The note with it: time 3-6 day. An outline of the steps:
as §1

Series [9] concerns Hepatocyte. The series can be described thus: Induction of myeloid differentiation in mouse primary fetal liver cells expressing C/EBP-alpha p30 assessed as upregulation of Lilrb3 mRNA expression at 20 uM after 3 to 6 days by qRT-PCR analysis. The format is functional, cell-based. Particulars: time 3-6 day. An outline of the steps: as §1
The subject of series [10] is Hepatocyte. Briefly: Induction of myeloid differentiation in mouse primary fetal liver cells expressing C/EBP-alpha p30 assessed as upregulation of C3ar1 mRNA expression at 20 uM after 3 to 6 days by qRT-PCR analysis. The format is functional, cell-based. Particulars: time 3-6 day. An outline of the steps: as §1
In series [11] the test system is Hepatocyte. Briefly: Induction of myeloid differentiation in mouse primary fetal liver cells expressing C/EBP-alpha p30 assessed as upregulation of Lyz2 mRNA expression at 20 uM after 3 to 6 days by qRT-PCR analysis. The format is functional, cell-based. The note with it: time 3-6 day. The method in brief: as §1
Series [12] concerns the target Cyclin-dependent kinase 4/cyclin D1 (Homo sapiens) (UniProt P11802+P24385). Briefly: Inhibition of CDK4/cycD1 (unknown origin) assessed as remaining activity at 1 uM relative to control. The series is classed as protein-complex assay.
In series [13] the target is T1, Alpha-1A adrenergic receptor (Rattus norvegicus) (UniProt P43140).
T1 sequence (whole entry): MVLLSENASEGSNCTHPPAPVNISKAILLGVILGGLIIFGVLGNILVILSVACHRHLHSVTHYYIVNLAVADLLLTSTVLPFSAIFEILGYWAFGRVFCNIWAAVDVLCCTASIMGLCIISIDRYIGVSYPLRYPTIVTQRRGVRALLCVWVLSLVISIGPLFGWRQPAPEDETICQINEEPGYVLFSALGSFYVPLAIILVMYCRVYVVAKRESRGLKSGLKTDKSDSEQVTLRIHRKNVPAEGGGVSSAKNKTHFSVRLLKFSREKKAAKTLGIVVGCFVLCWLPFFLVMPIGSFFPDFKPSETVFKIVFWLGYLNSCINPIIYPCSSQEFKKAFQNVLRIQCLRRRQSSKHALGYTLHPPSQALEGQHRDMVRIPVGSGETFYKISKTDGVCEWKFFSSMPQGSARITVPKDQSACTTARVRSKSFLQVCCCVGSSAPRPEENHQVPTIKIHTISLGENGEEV
Briefly: Displacement of [3H]prazosin from rat […] brain alpha1 adrenergic receptor assessed as remaining activity at 1 uM after 60 mins by scintillation counting method relative to control. The format is tissue-based.

The subject of series [14] is Hepatocyte. Briefly: Inhibition of colony formation in mouse primary fetal liver cells expressing C/EBP-alpha p30 at 5 to 20 uM after 7 day by colony formation assay. The note with it: dose 5-20 µM. The series is classed as functional, cell-based. The method in brief: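 Primary Cebpap30/p30 fetal liver cells, maintained in DMEM/10% FCS with SCF, IL-6 and IL-3, plated at 1×10^4 cells in complete methylcellulose (M3434) with compound at the indicated concentrations; colonies scored 7 days later and normalized to DMSO for each genotype; mean ± SD of triplicate experiments.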

Series [15] relates to Hepatocyte. The series can be described thus: Induction of progenitor morphology loss in mouse primary fetal liver cells expressing C/EBP-alpha p30 at 20 uM after 6 days by Cytospin stainig based microscopic analysis. The series is classed as functional, cell-based. The note with it: time 6.0 day. An outline of the steps:
as §2

The species named for series [16] is Homo sapiens. Briefly: Binding affinity against WDR5 S91K mutant (unknown origin) at 50 uM by differential scanning fluorimetry. The method in brief:
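Thermal shift of purified recombinant S91K-mutant WDR5 measured by differential scanning fluorimetry, with test compound at 50 μM run alongside a DMSO vehicle control.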

The test system of series [17] is K562. Briefly: Antiproliferative activity against human K562 cells assessed as reduction in cell viability after 72 hrs by cell TiterGlo luminescent cell viability assay. The format is functional, cell-based.
Series [18] relates to Hepatocyte. Briefly: Antiproliferative activity against mouse primary fetal liver cells expressing C/EBP-alpha p30 assessed as reduction in cell viability after 72 hrs by cell TiterGlo luminescent cell viability assay. The series is classed as functional, cell-based.

In the case of `CN1CCN(c2ccc(-c3cccc(CN4CCOCC4)c3)cc2NC(=O)c2c[nH]c(=O)cc2C(F)(F)F)CC1`, the Activity was 102% in series [1]; “Non-Toxic” in series [2]; 53% in series [5]; 98% in series [6]; 102% in series [7]; 102% in series [12]. Further, in series [13], the Activity is 99%. Besides, the outcome in series [3], in [4], in [8], in series [9], in series [10] and in series [11] was Active. In addition, in series [15], the outcome was Active. Moreover, in [14], the inhibition result is “Active”. In addition, the outcome in series [16] was inactive.

As to `O=C(Nc1cc(-c2cccc(CN3CCOCC3)c2)ccc1N1CCOCC1)c1c[nH]c(=O)cc1C(F)(F)F`, the outcome in [17] and in series [18] was inactive.
